pIC50, pKi: −log10 of the molar value.
Target: T1, Adenosine receptor A1 (Homo sapiens) (UniProt P30542)
T1 sequence (whole entry): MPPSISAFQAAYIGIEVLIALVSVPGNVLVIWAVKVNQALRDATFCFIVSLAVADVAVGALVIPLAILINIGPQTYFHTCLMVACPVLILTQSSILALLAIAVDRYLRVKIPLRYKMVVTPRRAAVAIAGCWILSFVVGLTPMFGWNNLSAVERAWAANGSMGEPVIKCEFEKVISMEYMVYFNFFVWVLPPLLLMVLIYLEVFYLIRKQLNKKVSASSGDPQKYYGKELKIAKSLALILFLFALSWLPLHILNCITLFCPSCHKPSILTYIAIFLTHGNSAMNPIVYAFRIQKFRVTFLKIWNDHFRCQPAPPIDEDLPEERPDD
Test: Displacement of [3H]DPCPX from human adenosine A1 receptor expressed in HEK293 cells at 10 uM by scintillation counting
Type: cell-based
Settings: not given

In order of falling Activity:
1. CC(C)(C)CC(=O)N1CCN(c2nc(N)n3nc(-c4ccco4)nc3n2)CC1  53.1%
2. Nc1nc(N2CCN(C(=O)c3ccc([N+](=O)[O-])cc3)CC2)nc2nc(-c3ccco3)nn12  35.5%
3. O=C(Nc1nc(O)nc2nc(-c3ccco3)nn12)c1ccccc1  34.4%
4. Nc1nc(N2CCN(C(=O)c3ccccc3)CC2)nc2nc(-c3ccco3)nn12  27.7%
5. NCCNc1nc(NCCN)n2nc(-c3ccco3)nc2n1  10.7%
6. CC(C)(C)OC(=O)NCCNc1nc(NCCNC(=O)OC(C)(C)C)n2nc(-c3ccco3)nc2n1  7.4%

Target: T2, Adenosine receptor A3 (Homo sapiens) (UniProt P0DMS8)
T2 sequence (whole entry): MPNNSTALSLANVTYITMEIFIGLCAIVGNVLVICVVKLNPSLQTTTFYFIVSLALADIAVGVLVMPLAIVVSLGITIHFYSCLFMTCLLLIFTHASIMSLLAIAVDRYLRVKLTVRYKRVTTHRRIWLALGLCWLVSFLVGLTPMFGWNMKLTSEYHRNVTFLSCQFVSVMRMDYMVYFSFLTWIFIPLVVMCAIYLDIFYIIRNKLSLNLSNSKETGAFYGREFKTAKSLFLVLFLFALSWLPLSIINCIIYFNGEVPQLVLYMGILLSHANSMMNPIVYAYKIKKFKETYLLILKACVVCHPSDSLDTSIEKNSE
Test: Displacement of [I125]I-AB-MECA from human adenosine A3 receptor expressed in CHO cells at 10 uM by scintillation counting
Type: cell-based
Settings: not given

In order of falling Activity:
1. O=C(Nc1nc(O)nc2nc(-c3ccco3)nn12)c1ccccc1  75.9%
2. NCCOCCOCCNc1nc(N)n2nc(-c3ccco3)nc2n1.O=C(O)C(F)(F)F  59.2%
3. CC(C)(C)OC(=O)N1CCN(c2nc(N)n3nc(-c4ccco4)nc3n2)CC1  56.6%
4. Nc1nc(N2CCN(Cc3cccc(Cl)c3)CC2)nc2nc(-c3ccco3)nn12  52.7%
5. Nc1nc(N2CCN(C(=O)c3ccc([N+](=O)[O-])cc3)CC2)nc2nc(-c3ccco3)nn12  50.9%
6. Nc1nc(N2CCN(Cc3ccc(Br)cc3)CC2)nc2nc(-c3ccco3)nn12  49.8%
7. CC(C)(C)CC(=O)N1CCN(c2nc(N)n3nc(-c4ccco4)nc3n2)CC1  41.9%
8. Nc1nc(N2CCN(C(=O)c3ccccc3)CC2)nc2nc(-c3ccco3)nn12  22.6%
9. NCCNc1nc(NCCN)n2nc(-c3ccco3)nc2n1  17.7%

Target: T3, Adenosine receptor A2b (Homo sapiens, UniProt P29275)
T3 sequence (P29275 whole entry): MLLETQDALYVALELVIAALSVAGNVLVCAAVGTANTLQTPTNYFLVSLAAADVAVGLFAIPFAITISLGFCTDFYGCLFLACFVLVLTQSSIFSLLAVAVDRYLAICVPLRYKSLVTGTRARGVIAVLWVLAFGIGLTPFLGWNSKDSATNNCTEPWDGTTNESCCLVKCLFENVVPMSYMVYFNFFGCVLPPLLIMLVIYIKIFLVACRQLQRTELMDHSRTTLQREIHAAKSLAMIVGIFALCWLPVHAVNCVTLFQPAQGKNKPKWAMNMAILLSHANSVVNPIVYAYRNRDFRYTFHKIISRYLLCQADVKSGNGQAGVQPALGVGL
Test: Antagonist activity at human recombinant adenosine A2B receptor expressed in CHO cells assessed as inhibition of NECA-stimulated adenylyl cyclase activity
Type: functional, cell-based
Settings: not given
Summary of the method: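 Membranes from CHO cells stably expressing the hA2B receptor were incubated 20 min with about 150,000 cpm [α-32P]ATP, without EGTA and NaCl. The read-out was antagonist concentration-dependent inhibition of NECA-stimulated adenylyl cyclase. IC50 was calculated with the Hill equation.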

`Nc1nc(N2CCN(Cc3cccc(Cl)c3)CC2)nc2nc(-c3ccco3)nn12` and `Nc1nc(N2CCN(Cc3ccc(Br)cc3)CC2)nc2nc(-c3ccco3)nn12` cannot be ordered by pIC50: < 4.52 for the first, < 5.00 for the second.

`NCCOCCOCCNc1nc(N)n2nc(-c3ccco3)nc2n1.O=C(O)C(F)(F)F` and `NCCNc1nc(NCCN)n2nc(-c3ccco3)nc2n1` cannot be ordered by pIC50: < 5.00 for the first, < 4.00 for the second.

`Nc1nc(N2CCN(C(=O)c3ccc([N+](=O)[O-])cc3)CC2)nc2nc(-c3ccco3)nn12` and `Nc1nc(N2CCN(C(=O)c3ccccc3)CC2)nc2nc(-c3ccco3)nn12` cannot be ordered by pIC50: < 4.00 for the first, < 4.00 for the second.

`CC(C)(C)OC(=O)N1CCN(c2nc(N)n3nc(-c4ccco4)nc3n2)CC1` and `CC(C)(C)CC(=O)N1CCN(c2nc(N)n3nc(-c4ccco4)nc3n2)CC1` cannot be ordered by pIC50: < 5.00 for the first, < 4.00 for the second.

`CC(C)(C)OC(=O)NCCNc1nc(NCCNC(=O)OC(C)(C)C)n2nc(-c3ccco3)nc2n1` and `O=C(Nc1nc(O)nc2nc(-c3ccco3)nn12)c1ccccc1` cannot be ordered by pIC50: < 4.00 for the first, < 4.00 for the second.

Target: T4, Adenosine receptor A3 (Homo sapiens, UniProt P0DMS8)
T4 sequence (P0DMS8 whole entry): T2 sequence (whole entry)
Test: Displacement of [I125]I-AB-MECA from human adenosine A3 receptor expressed in CHO cells by scintillation counting
Type: cell-based
Settings: not given

In the case of `CC(C)(C)OC(=O)NCCNc1nc(NCCNC(=O)OC(C)(C)C)n2nc(-c3ccco3)nc2n1`, the pKi was 5.07.

Species on record: Homo sapiens
Test: Selectivity ratio of Ki for human adenosine A1 receptor to Ki for human adenosine A2A receptor
Settings: not given

In order of rising Ratio Ki:
1. NCCNc1nc(NCCN)n2nc(-c3ccco3)nc2n1  0.3
2. Nc1nc(N2CCN(Cc3ccc(Br)cc3)CC2)nc2nc(-c3ccco3)nn12  3.2
3. Nc1nc(N2CCN(Cc3cccc(Cl)c3)CC2)nc2nc(-c3ccco3)nn12  29
4. CC(C)(C)OC(=O)N1CCN(c2nc(N)n3nc(-c4ccco4)nc3n2)CC1  257
5. CC(C)(C)CC(=O)N1CCN(c2nc(N)n3nc(-c4ccco4)nc3n2)CC1  900

Target: Adenosine receptor A2a (Homo sapiens, UniProt P29274)
Test: Displacement of [3H]ZM241385 from human adenosine A2A receptor expressed in HEK293 cells by scintillation counting
Type: cell-based
Settings: not given

Sequence of Adenosine receptor A2a (P29274 whole entry): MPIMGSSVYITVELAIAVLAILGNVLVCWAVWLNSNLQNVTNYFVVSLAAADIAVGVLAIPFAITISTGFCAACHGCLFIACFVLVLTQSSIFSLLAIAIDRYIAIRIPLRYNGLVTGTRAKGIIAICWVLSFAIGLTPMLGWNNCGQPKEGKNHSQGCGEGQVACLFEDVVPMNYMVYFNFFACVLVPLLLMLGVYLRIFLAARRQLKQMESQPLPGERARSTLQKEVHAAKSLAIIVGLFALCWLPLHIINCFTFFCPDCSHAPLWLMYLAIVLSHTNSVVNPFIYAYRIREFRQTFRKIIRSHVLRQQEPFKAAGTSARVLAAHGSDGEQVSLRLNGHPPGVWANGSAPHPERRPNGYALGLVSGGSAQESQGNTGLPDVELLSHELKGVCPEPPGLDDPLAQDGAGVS

In order of rising pKi:
1. NCCNc1nc(NCCN)n2nc(-c3ccco3)nc2n1  4.42
2. CC(C)(C)OC(=O)NCCNc1nc(NCCNC(=O)OC(C)(C)C)n2nc(-c3ccco3)nc2n1  5.36
3. O=C(Nc1nc(O)nc2nc(-c3ccco3)nn12)c1ccccc1  5.76
4. Nc1nc(N2CCN(C(=O)c3ccccc3)CC2)nc2nc(-c3ccco3)nn12  6.46
5. Nc1nc(N2CCN(C(=O)c3ccc([N+](=O)[O-])cc3)CC2)nc2nc(-c3ccco3)nn12  6.67
6. Nc1nc(N2CCN(Cc3cccc(Cl)c3)CC2)nc2nc(-c3ccco3)nn12  7.29
7. Nc1nc(N2CCN(Cc3ccc(Br)cc3)CC2)nc2nc(-c3ccco3)nn12  7.56
8. CC(C)(C)OC(=O)N1CCN(c2nc(N)n3nc(-c4ccco4)nc3n2)CC1  7.68
9. NCCOCCOCCNc1nc(N)n2nc(-c3ccco3)nc2n1.O=C(O)C(F)(F)F  7.94
10. CC(C)(C)CC(=O)N1CCN(c2nc(N)n3nc(-c4ccco4)nc3n2)CC1  7.95

Tested on: not listed separately
Test: Aqueous solubility of the compound
Type: physicochemical
Settings: water (aqueous)

`NCCOCCOCCNc1nc(N)n2nc(-c3ccco3)nc2n1.O=C(O)C(F)(F)F` gave a solubility of 10 mM.

Species on record: Homo sapiens
Test: Selectivity ratio of Ki for human adenosine A3 receptor to Ki for human adenosine A2A receptor
Settings: not given

Going from `Nc1nc(N2CCN(Cc3cccc(Cl)c3)CC2)nc2nc(-c3ccco3)nn12` to `Nc1nc(N2CCN(Cc3ccc(Br)cc3)CC2)nc2nc(-c3ccco3)nn12`, the Ratio Ki rises from 200 to 300.

Going from `Nc1nc(N2CCN(C(=O)c3ccc([N+](=O)[O-])cc3)CC2)nc2nc(-c3ccco3)nn12` to `CC(C)(C)OC(=O)N1CCN(c2nc(N)n3nc(-c4ccco4)nc3n2)CC1`, the Ratio Ki rises from 40 to 400.

Going from `CC(C)(C)OC(=O)NCCNc1nc(NCCNC(=O)OC(C)(C)C)n2nc(-c3ccco3)nc2n1` to `CC(C)(C)CC(=O)N1CCN(c2nc(N)n3nc(-c4ccco4)nc3n2)CC1`, the Ratio Ki rises from 1.9 to > 900.

Target: T5, Adenosine receptor A1 (Homo sapiens, UniProt P30542)
T5 sequence (P30542 whole entry): T1 sequence (whole entry)
Test: Displacement of [3H]DPCPX from human adenosine A1 receptor expressed in HEK293 cells by scintillation counting
Type: cell-based
Settings: not given

In order of falling pKi:
1. Nc1nc(N2CCN(Cc3ccc(Br)cc3)CC2)nc2nc(-c3ccco3)nn12  7.06
2. NCCOCCOCCNc1nc(N)n2nc(-c3ccco3)nc2n1.O=C(O)C(F)(F)F  6.11
3. Nc1nc(N2CCN(Cc3cccc(Cl)c3)CC2)nc2nc(-c3ccco3)nn12  5.82
4. CC(C)(C)OC(=O)N1CCN(c2nc(N)n3nc(-c4ccco4)nc3n2)CC1  5.27

From ChEMBL document CHEMBL1926574, “Synthesis and biological evaluation of a new series of 1,2,4-triazolo[1,5-a]-1,3,5-triazines as human A(2A) adenosine receptor antagonists with improved water solubility” (J Med Chem, 2011)
